Data published in ChEMBL document CHEMBL4613249, “Serendipitous Discovery of Leucine and Methionine Depletion Agents during the Search for Polyamine Transport Inhibitors” (J Med Chem, 2020).
Calls of active or inactive are those of the source.

How the values were obtained:
[1] = target: Large neutral amino acids transporter small subunit 1 (Homo sapiens) (UniProt Q01650); experiment: Inhibition of LAT1-mediated [3H]-leucine uptake in human L3.6PL cells at 30 uM and 37 degree C measured after 2 mins by scintillation counter method; assay type: cell-based
Chain of Large neutral amino acids transporter small subunit 1 (Homo sapiens) (Q01650 whole entry): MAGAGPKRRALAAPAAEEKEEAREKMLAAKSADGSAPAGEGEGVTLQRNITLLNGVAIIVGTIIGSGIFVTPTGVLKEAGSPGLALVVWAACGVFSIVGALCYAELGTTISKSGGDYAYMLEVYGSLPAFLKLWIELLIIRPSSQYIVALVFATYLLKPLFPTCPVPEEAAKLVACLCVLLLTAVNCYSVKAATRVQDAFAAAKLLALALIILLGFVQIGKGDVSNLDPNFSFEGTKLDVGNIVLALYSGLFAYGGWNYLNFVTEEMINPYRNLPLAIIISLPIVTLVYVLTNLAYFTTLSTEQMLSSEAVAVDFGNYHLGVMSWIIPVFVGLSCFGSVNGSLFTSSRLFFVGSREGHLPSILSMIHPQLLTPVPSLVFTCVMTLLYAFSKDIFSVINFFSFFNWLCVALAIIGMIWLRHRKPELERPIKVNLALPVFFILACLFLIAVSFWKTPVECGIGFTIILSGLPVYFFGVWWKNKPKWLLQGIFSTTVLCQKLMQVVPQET

CHO-K1 [2] = experiment: Cytotoxicity against CHOK1 cells assessed as effect on cell growth at 10 uM measured after 48 hrs by MTS assay; assay type: cell-based, Cricetulus griseus; settings: chinese hamster, cho-k1, 48 h
CHO-K1 [3] = experiment: Inhibition of polyamine transporter in DFMO-treated CHOK1 cells assessed as prevention of spermidine entry into cells by measuring rescue of DFMO-induced reduction in cell growth at 1 to 10 uM measured after 48 hrs in presence of amine oxidase suppressor aminoguanidine by MTS assay; assay type: cell-based; settings: Cricetulus griseus
How it was run: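 CHO K1 cells (1000 cells/well) were pre-incubated 24 h with 1 mM aminoguanidine. They were then given fixed DFMO (4.2 mM) and spermidine (1 μM) plus increasing compound doses for 48 h at 37°C. EC50 is the concentration bringing MTS relative growth halfway between the DFMO+Spd and DFMO-only controls. Runs were done twice in triplicate, with SD.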

CHO-K1 [4] = experiment: Inhibition of polyamine transporter in CHOK1 cells assessed as rescue of 2.4 uM N-(anthracenylmethyl) homospermidine-induced toxicity by measuring cell growth at 7 uM measured after 48 hrs in presence of amine oxidase suppressor aminoguanidine by MTS assay (reference value: 23%); assay type: cell-based; set-up: scale not given: the % may be the effect or the level left; settings: Cricetulus griseus
How it was run: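 CHO K1 cells (1000 cells/well, aminoguanidine 1 mM preincubation) were given a toxic Ant-44 dose (2.4 μM) with candidate compound at 5 or 7 μM. Cells were incubated 48 h at 37°C, and relative growth versus untreated control was read by MTS.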

CHO-K1 [5] = experiment: Cytotoxicity against CHOK1 cells assessed as effect on cell growth at < 7 uM measured after 48 hrs by MTS assay; assay type: cell-based, Cricetulus griseus; settings: chinese hamster, cho-k1, 48 h
CHO-K1 [6] = experiment: Potentiation of 0.5 uM N-(anthracenylmethyl) homospermidine-induced toxicity in CHOK1 cells assessed as increase in Ant-44-induced reduction in cell growth measured after 48 hrs in presence of amine oxidase suppressor aminoguanidine by MTS assay; assay type: functional, cell-based; settings: Cricetulus griseus
How it was run: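 CHO K1 cells were pretreated 24 h with 1 mM aminoguanidine, then given fixed Ant-44 (0.5 μM) plus increasing compound (up to 5 μM) for 48 h at 37°C. MTS growth was read, with EC50 defined as the dose halving growth relative to Ant-44 alone. Runs were done twice in triplicate, with SD.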

L3.6pl [7] = experiment: Cytotoxicity against human L3.6PL cells assessed as reduction in cell viability measured after 72 hrs by MTS assay; assay type: cell-based
How it was run: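 L3.6pl cells, 500 cells/well in RPMI 1640 with 10% FBS and 250 μM aminoguanidine, plated overnight. Compound in PBS added, then 72 h at 37°C. MTS absorbance at 490 nm. IC50 is the dose giving 50% relative growth versus untreated control. Run twice in triplicate.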

L3.6pl [8] = experiment: Cytotoxicity against human L3.6PL cells assessed as reduction in cell viability at 5 uM measured after 72 hrs by MTS assay; assay type: cell-based
L3.6pl [9] = experiment: Potentiation of 2 uM N-(anthracenylmethyl) homospermidine-induced toxicity in human L3.6PL cells assessed as increase in Ant-44-induced reduction in cell growth measured after 72 hrs in presence of amine oxidase suppressor aminoguanidine by MTS assay; assay type: functional, cell-based
How it was run: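 L3.6pl cells (500 cells/well) were pretreated 24 h with 250 μM aminoguanidine in PBS, then given Ant-44 (2 μM) with increasing compound for 72 h at 37°C. MTS growth was read, with EC50 relative to the Ant-44-only control.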

Row | inhibition [1] | SMILES | Activity (CHO-K1 [2]) | inhibition (CHO-K1 [3]) | Activity (CHO-K1 [4]) [%] | Activity (CHO-K1 [5]) | Activity (CHO-K1 [6]) | EC50 (CHO-K1 [6]; CHO-K1, 48 h) [nM] | IC50 (L3.6pl [7]) [µM] | Activity (L3.6pl [8]) | EC50 (L3.6pl [9]) [µM]
1 | Active | Nc1cc(COc2c(Cl)cc(C[C@H](N)C(=O)O)cc2Cl)c2oc(-c3ccccc3)nc2c1 | – | – | – | – | – | – | – | – | –
2 | – | CC(C)(C)CCN1CCN([C@H](CNCc2ccccc2)Cc2ccccc2)C[C@@H]1Cc1ccccc1 | Non-Toxic | inactive | 2.1 | Non-Toxic | Dose-dependent effect | 750 | 11.7 | Non-Toxic | 3.27
